Data from ChEMBL document CHEMBL5154785, “Hypothesis-Driven, Structure-Based Design in Photopharmacology: The Case of eDHFR Inhibitors” (J Med Chem, 2022).
≈ marks a conversion by molar mass, not a printed value. Calls of active or inactive are those of the source. The calls are words filed in the database; no cut-off is given here.

How the values were obtained:
[1] = Inhibition of Escherichia coli DHFR irradiated with 390 nm light preincubated with NADPH for 3 mins followed by compound addition for 7 mins by colorimetric assay
Method in brief: (§1)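 In-house E. coli DHFR expressed in BL21(DE3) and Ni-NTA purified. Enzyme (~20 ng) preincubated with 60 μM NADPH, then with inhibitor at 10^-5 to 10^-12 M final, 1% DMSO. Dark samples heat-adapted to the trans isomer; irradiated samples brought to PSS at 100 μM for 15–45 min. Reaction started with 15 μM dihydrofolate, A340 followed every 5 s for 300 s at 25 °C. Triplicates; activity taken relative to a DMSO control; IC50 from nonlinear regression.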

[2] = Inhibition of Escherichia coli DHFR preincubated with NADPH for 3 mins followed by compound addition for 7 mins under dark condition by colorimetric assay; method in brief: as §1
[3] = Half life of compound; type: physicochemical
Method in brief: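 Metastable-isomer thermal relaxation tracked as recovery of the π–π* band under stirring, at 25 °C in DMSO or eDHFR assay buffer, or at 37 °C in 10 mM Tris-HCl pH 7.0. Fitted to a first-order exponential.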

Escherichia coli [4] = assay: Antibacterial activity against Escherichia coli CS1562 assessed as reduction in bacterial growth under dark condition measured after 24 hrs by plate reader method; type: functional
Method in brief: (§2)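 E. coli CS1562 grown overnight at 37 °C in LB with tetracycline (10 μg/mL), then diluted to 0.002 OD600. Compound serial dilutions made in DMSO and diluted 25-fold in LB. Irradiated set exposed to 355 nm for 30 min before adding cells; dark set not irradiated. Triplicates grown overnight at 37 °C with OD600 read every 10 min, background-corrected to t=0.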

Escherichia coli [5] = assay: Antibacterial activity against Escherichia coli CS1562 assessed as reduction in bacterial growth irradiated with 355 nm light measured after 24 hrs by plate reader method; type: functional; details: CS1562, light or radiation study; method in brief: as §2
Escherichia coli [6] = assay: Antibacterial activity against Escherichia coli CS1562 assessed as reduction in bacterial growth at 20 uM irradiated with 355 nm light measured after 24 hrs by plate reader method; type: functional, organism-based; method in brief: as §2
Escherichia coli [7] = assay: Antibacterial activity against Escherichia coli CS1562 assessed as reduction in bacterial growth at 20 uM measured after 24 hrs under dark condition by plate reader method; type: functional, organism-based; method in brief: as §2

SMILES | IC50 [1] | IC50 [2] | MIC (Escherichia coli [4]) | MIC (Escherichia coli [5]) | other results
COc1cc(Cc2cnc(N)nc2N)cc(OC)c1OCc1cc(Cl)c(/N=N/c2c(Cl)cccc2Cl)c(Cl)c1 |  |  | > 80 µM | 10 µM (≈ 6.08 µg/mL) | 
COc1cc(Cc2cnc(N)nc2N)cc(OC)c1OCc1cc(F)c(/N=N/c2c(F)cccc2F)c(F)c1 |  |  | 10 µM (≈ 5.42 µg/mL) | 5 µM (≈ 2.71 µg/mL) | 
COC(C)(C#Cc1cnc(N)nc1N)c1ccc(/N=N/c2cccc(C(=O)O)c2)cc1 (stereo not given) |  |  |  |  | Activity (Escherichia coli [6]): Active; Activity (Escherichia coli [7]): Active

The next lines start with results.

IC50 [1] | IC50 [2] | MIC (Escherichia coli [4]) | MIC (Escherichia coli [5]) | SMILES | other results
> 10 µM | > 10 µM |  |  | Nc1ncc(/N=N/c2ccccc2)c(N)n1 | half-life [3]: 10 s
 |  | 20 µM (≈ 10 µg/mL) | 10 µM (≈ 5.01 µg/mL) | COc1ccc(/N=N/c2ccc(COc3c(OC)cc(Cc4cnc(N)nc4N)cc3OC)cc2)cc1 | 
> 10 µM | > 10 µM |  |  | Nc1ncc(-c2ccc(/N=N/c3ccccc3)cc2)c(N)n1 | 
> 10 µM | > 10 µM |  |  | Nc1ncc(C#Cc2ccc(/N=N/c3ccccc3)cc2)c(N)n1 | 
